Measured values gathered from unrelated publications.
Compare with care: the assays were run in different laboratories.
Target: Serine/threonine-protein kinase DCLK1 (DCLK1, Homo sapiens, UniProt O15075)
Sequence (O15075 1-740, as in one of the studies): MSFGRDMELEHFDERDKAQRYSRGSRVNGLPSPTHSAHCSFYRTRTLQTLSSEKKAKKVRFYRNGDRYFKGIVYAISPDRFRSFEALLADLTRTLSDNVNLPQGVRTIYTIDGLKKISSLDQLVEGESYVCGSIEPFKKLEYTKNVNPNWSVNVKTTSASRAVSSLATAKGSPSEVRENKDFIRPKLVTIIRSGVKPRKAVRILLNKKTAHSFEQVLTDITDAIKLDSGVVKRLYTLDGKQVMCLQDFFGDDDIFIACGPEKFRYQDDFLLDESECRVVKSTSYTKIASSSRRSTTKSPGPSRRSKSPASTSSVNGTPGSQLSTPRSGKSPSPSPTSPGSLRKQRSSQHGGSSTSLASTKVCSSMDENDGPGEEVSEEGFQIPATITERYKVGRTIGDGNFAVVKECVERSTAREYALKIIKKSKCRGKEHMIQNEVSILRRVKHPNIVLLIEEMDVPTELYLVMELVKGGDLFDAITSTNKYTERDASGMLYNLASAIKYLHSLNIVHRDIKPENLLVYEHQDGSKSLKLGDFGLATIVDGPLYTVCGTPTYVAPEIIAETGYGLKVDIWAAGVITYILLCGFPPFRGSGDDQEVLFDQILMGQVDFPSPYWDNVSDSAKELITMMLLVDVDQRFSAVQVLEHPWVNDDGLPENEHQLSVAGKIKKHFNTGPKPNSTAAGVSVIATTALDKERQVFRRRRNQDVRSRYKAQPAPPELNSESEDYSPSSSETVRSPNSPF

C1=C/COCc2cc(ccc2OCCN2CCCC2)Nc2nccc(n2)-c2cccc(c2)COC/1  remaining signal (cell-free assay; 0.1 µM): 100%
CN1CCN(C(=O)c2ccc(NC(=O)Nc3ccc(N(C)c4ccnc(Nc5ccc(CS(C)(=O)=O)cc5)n4)cc3)cc2)CC1  remaining binding (binding; competition with immobilised ligand; 1 µM): 97%
N#Cc1ccc(NC(=O)Nc2ccccc2)cc1  remaining binding (cell-free assay; competition with immobilised ligand; 25 µM): 91%
COc1ccc2oc(-c3ccc4nc(N)oc4c3)c/c(=N\c3ccccc3NC(=O)CCN)c2c1  remaining binding (binding; 1 µM): 96%
CC#CC(=O)N1CCC[C@H]1c1nc(-c2ccc(C(=O)Nc3ccccn3)cc2)c2c(N)nccn12  inhibition (enzyme activity; inhibitor; 1 µM): 15%
CCCCC(=O)Nc1ccc(-c2ccc3ncn(CCC)c(=O)c3c2)cn1  remaining binding (binding; competition with immobilised ligand; 0.5 µM): 68%
CC(C)S(=O)(=O)c1ccc2nccc(Nc3ccc4sc(C5CCCC5)nc4c3)c2c1  activity vs control (enzyme activity; inhibitor; 1 µM): 102%
C[C@H]1CC[C@H](n2c3cnccc3c3cnc(Nc4ccc5c(n4)CCN(C(=O)CO)C5)nc32)CC1  remaining signal (cell-free assay; 1 µM): 75%
C=CC(=O)N1CCC([C@@H]2CCNc3c(C(N)=O)c(-c4ccc(Oc5ccccc5)cc4)nn32)CC1  inhibition (enzyme activity; inhibitor; 1 µM): 41%
